Experimental findings from ChEMBL document CHEMBL4390639, “Design, Synthesis, and Biological Evaluation of Novel Allosteric Protein Disulfide Isomerase Inhibitors” (J Med Chem, 2019) are described below.

Data set [1] deals with T1, Protein disulfide-isomerase (Homo sapiens, UniProt P07237). In words: Inhibition of recombinant human N-terminal His-tagged PDI expressed in Escherichia coli BL21 (DE3) pLysS assessed as reduction in enzyme-mediated bovine insulin aggregation.
Target sequence in this assay (P07237 whole entry): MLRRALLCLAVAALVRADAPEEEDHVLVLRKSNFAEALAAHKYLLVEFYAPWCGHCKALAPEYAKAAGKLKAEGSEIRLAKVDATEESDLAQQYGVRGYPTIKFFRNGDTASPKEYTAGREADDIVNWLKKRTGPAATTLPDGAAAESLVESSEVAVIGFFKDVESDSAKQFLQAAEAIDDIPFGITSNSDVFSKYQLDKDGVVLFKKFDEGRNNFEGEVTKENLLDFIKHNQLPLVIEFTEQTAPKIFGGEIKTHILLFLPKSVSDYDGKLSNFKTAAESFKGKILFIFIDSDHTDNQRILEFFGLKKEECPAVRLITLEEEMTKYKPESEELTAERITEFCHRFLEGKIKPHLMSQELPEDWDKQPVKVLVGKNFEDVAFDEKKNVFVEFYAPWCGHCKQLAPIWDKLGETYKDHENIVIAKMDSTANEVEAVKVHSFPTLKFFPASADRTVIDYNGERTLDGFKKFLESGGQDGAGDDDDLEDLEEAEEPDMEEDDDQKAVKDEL
Data set [2] has as its system U-87 MG. In words: Inhibition of colony formation in human U87MG cells […] by crystal violet staining based assay. It counts as functional, cell-based. To be noted: U-87MG ATCC. In outline:
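Clonogenicity: U87MG cells seeded at 200 cells/well, left overnight, treated 24 h, then medium replaced and cells grown ten days. Stained 30 min with crystal violet, washed, imaged; normalized well intensity from three independent experiments.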

The target of data set [3] is T1, Protein disulfide-isomerase. In words: Binding affinity to recombinant human N-terminal His-tagged PDI expressed in Escherichia coli BL21 (DE3) pLysS assessed as change in melting temperature at 100 uM by ROX dye based thermal shift assay. In outline: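 Purified wild-type, C53S/C397S or H256A PDI at 0.5 mg/mL in 50 mM Tris, pH 7.0, with or without 100 μM compound, was mixed with ROX dye in a 20 µL well. DMSO (5% in buffer) was the control. Samples were heated 25–99 °C at 1 °C/min, and the Boltzmann melting temperature shift versus DMSO was reported. Mean ± SD of three experiments.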
Target sequence in this assay (P07237 18-508 limits assumed): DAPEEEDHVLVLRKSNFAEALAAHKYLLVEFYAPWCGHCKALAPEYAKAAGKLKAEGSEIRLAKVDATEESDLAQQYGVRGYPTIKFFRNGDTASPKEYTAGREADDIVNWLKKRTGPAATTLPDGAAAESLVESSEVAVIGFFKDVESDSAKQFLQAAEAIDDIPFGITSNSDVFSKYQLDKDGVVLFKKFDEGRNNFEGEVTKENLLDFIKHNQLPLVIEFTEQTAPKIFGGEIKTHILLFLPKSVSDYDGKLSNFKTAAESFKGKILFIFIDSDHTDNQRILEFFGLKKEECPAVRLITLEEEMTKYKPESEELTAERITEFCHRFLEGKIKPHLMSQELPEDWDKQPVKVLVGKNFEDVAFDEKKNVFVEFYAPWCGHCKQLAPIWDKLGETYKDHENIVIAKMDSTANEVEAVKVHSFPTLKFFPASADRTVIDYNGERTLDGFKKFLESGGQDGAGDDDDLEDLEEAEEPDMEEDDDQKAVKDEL

The target in data set [4] is Eukaryotic translation initiation factor 2 subunit 1 (Homo sapiens) (UniProt P05198). In words: Induction of EIF2alpha phosphorylation in human U87MG cells at 1 uM measured after 2 hrs by Western blot analysis. It is filed as cell-based. In outline:
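eIF2α phosphorylation in U87MG cells after 2 h with 1 µM PACMA31 or 20 µM analogues; tunicamycin 10 µg/mL as comparator. Lysates (Tris/NaCl/Triton/SDS, sonicated) quantified by BCA; 30 µg protein separated on 10% gels, blotted to PVDF, probed for phospho-eIF2α, detected by fluorescence.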

Data set [5] has as its system U-87 MG. In words: Induction of endoplasmic reticulum stress in human U87MG cells assessed as increase in GRP78 expression at 1 uM measured after 24 hrs by Western blot analysis. It counts as functional, cell-based. To be noted: U-87MG ATCC. In outline:
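ER-stress immunoblot: 0.5 x 10^6 U87MG cells/well treated for 24 h with 20 µM analogues, 1 µM PACMA31 or DMSO; tunicamycin 10 µg/mL for 2 or 24 h as positive control. Lysis in Tris/NaCl/Triton/SDS buffer with sonication; 30 µg protein on 10% gels, transferred to PVDF, GRP78 probed, fluorescence imaging.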
In general terms: In western blotting, separated proteins are transferred to a membrane and probed.

For data set [6], the target named is Eukaryotic translation initiation factor 2 subunit 1 (Homo sapiens) (UniProt P05198). In words: Induction of EIF2alpha phosphorylation in human A172 cells at 1 uM measured after 2 hrs by Western blot analysis. It is filed as cell-based.
Data set [7] has as its system A 172. In words: Induction of endoplasmic reticulum stress in human A172 cells assessed as increase in GRP78 expression at 1 uM measured after 24 hrs by Western blot analysis. It is filed as functional, cell-based.
For data set [8], the system named is A 172. In words: Antimigratory activity against human A172 cells assessed as reduction in cell migration towards wound area measured after 24 hrs by Giemsa staining based microscopic analysis. It is filed as functional. The procedure, abridged: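 A172 cells plated at 50,000 cells/well, incubated overnight at 37 °C, 5% CO2, then held 24 h in serum-free DMEM. A scratch was made, compounds were added, and cells grew 24 h until DMSO-control wells closed. Cells were Giemsa-stained and imaged at 10X.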

Data set [9] has as its system A 172. In words: Antimigratory activity against human A172 cells at 30 uM measured after 4 hrs by Giemsa staining based transwell migration assay. It is filed as functional, cell-based. In outline:
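A172 cells (1 x 10^5) were treated with compound and seeded into inserts with 8.0 μm PET membrane in serum-free medium. DMEM with 10% FBS was in the lower well; wells without FBS served as control. After 4 h, migrated cells were Giemsa-stained and imaged at 10X, 5 fields per well.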

The target in data set [10] is 72 kDa type IV collagenase (Homo sapiens) (UniProt P08253). In words: Inhibition of MMP2 activity in human U87MG cells at 0.25 uM […] by gelatin zymographic method. It is filed as cell-based.
The test system of data set [11] is U-87 MG. In words: Down regulation of cleaved MMP2 expression in human U87MG cells at 0.25 uM measured after 24 hrs by Western blot analysis. It is filed as functional, cell-based. To be noted: U-87MG ATCC.
The subject of data set [12] is U-87 MG. In words: Down regulation of MMP9 expression in human U87MG cells at 0.25 uM measured after 24 hrs by Western blot analysis. It is filed as functional, cell-based. To be noted: U-87MG ATCC.
The test system of another data set is D54 cell line. In words: Inhibition of colony formation in 1 to 6 Gy-irradiated human D54 cells at 0.05 uM measured after 10 to 12 days by crystal violet staining based assay. It is filed as functional, cell-based. The procedure, abridged:
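D54 cells irradiated at 0, 1, 2, 4 or 6 Gy and plated immediately at 200–1000 cells/well according to dose. Treated with DMSO, 0.05 μM PACMA31 or 1 μM compounds, grown 10–12 days, then colonies stained with 0.1% crystal violet.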

Data set [13] deals with T1, Protein disulfide-isomerase. In words: Inhibition of recombinant human N-terminal His-tagged PDI expressed in Escherichia coli BL21 (DE3) pLysS at 100 uM measured after 1 hr by ANS dye based fluorescence spectra analysis. In outline:
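ANS spectral scan: PDI incubated with 100 μM compounds or matching DMSO in TBS for 1 h at 37 °C. ANS then added and incubated 20 min at 25 °C in the dark. Fluorescence spectrum recorded with excitation 370 nm, emission 400–700 nm.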
Target sequence in this assay (P07237 18-508 limits assumed): as above

Data set [14] has the same target. In words: Inhibition of recombinant human N-terminal His-tagged PDI expressed in Escherichia coli BL21 (DE3) pLysS assessed as reduction in enzyme-mediated bovine insulin aggregation at 40 uM measured after 1 hr in presence of 5 mM NAC. In outline:
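Compounds pretreated with NAC for 30 min at 37 °C, then added to the insulin reductase assay at final 40 μM compound with 0, 1, 2 or 5 mM NAC. The assay uses 0.4 μM PDI preincubated 1 h at 37 °C, then DTT and bovine insulin, read at 620 nm, with % activity at 80 min.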
Target sequence in this assay (P07237 18-508 limits assumed): as above

Data set [15] can be described thus: Solubility of the compound in DMSO. It is filed as physicochemical.
Data set [16] relates to U-87 MG. In words: Cytotoxicity against human U87MG cells assessed as inhibition of cell growth measured after 72 hrs by MTT assay. It counts as functional, cell-based, U-87MG ATCC. The following applies: u-87mg atcc. In outline:
(§1)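 A172 and NU04 cells were seeded at 4000 cells/well and U87MG at 5000 cells/well, incubated overnight at 37 °C, 5% CO2, then exposed to compound or vehicle for 72 h. MTT (3 mg/mL) was added for 4 h, formazan was dissolved in DMSO, and absorbance was read at 570 nm. IC50 came from nonlinear regression; mean ± SD of at least three experiments.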

The subject of data set [17] is A 172. In words: Cytotoxicity against human A172 cells assessed as inhibition of cell growth measured after 72 hrs by MTT assay. It counts as functional, cell-based. The following applies: a 172. In outline:
as §1
(In general: Formazan colour is commonly taken as a measure of viable cells.)

A short description of data set [18]: Cytotoxicity against human NU04 cells assessed as inhibition of cell growth measured after 72 hrs by MTT assay. It counts as functional, cell-based. The procedure, abridged:
as §1

As a reminder, the IC50 is the concentration that gives 50% inhibition. A word on the ΔTm: it is the change in melting temperature against a reference sample.

The source made the active and inactive calls. No cut-off for these calls is given here.

Sequence of Eukaryotic translation initiation factor 2 subunit 1 (Homo sapiens) (P05198 whole entry): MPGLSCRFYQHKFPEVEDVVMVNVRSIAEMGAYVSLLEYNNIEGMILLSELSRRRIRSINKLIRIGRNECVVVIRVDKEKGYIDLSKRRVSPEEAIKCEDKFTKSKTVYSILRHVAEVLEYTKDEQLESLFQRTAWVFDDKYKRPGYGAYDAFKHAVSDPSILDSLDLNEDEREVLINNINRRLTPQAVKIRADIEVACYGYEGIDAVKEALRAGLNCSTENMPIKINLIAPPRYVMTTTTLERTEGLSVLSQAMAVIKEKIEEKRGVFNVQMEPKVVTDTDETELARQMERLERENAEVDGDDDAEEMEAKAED
Sequence of 72 kDa type IV collagenase (Homo sapiens) (P08253 110-660 limits assumed): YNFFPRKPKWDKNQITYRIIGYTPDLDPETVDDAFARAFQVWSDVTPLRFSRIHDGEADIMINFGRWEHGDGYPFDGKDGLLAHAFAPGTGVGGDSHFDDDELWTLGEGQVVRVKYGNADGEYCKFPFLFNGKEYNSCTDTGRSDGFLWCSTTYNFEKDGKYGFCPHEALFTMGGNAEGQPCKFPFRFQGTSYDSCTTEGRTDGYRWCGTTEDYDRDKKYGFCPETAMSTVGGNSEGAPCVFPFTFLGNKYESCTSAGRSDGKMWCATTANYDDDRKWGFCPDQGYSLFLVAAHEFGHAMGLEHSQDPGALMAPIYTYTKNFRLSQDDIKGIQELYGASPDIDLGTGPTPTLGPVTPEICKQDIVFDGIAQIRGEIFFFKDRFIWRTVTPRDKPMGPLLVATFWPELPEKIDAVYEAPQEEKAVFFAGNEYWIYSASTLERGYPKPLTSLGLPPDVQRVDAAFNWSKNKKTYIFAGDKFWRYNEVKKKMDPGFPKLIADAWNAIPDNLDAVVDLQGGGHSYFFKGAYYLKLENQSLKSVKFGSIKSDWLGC

Regarding `C#CC(=O)N(c1ccc(OC)cc1OC)C(C(=O)NCC(=O)OCC)c1cccs1` (stereo not given), the IC50 in [1] stood at 10.8 µM. The inhibition entry in the data set on U-87 MG [2] is “Dose-dependent effect”. Moreover, in data set [3], the ΔTm came out at 0.03 °C. Also, the outcome in data set [4] and in [6] was inactive. The outcome in the data set on U-87 MG [5], in the data set on A 172 [7], in the data set on A 172 [9], with U-87 MG [11] and with U-87 MG [12] was Active. The Activity result with A 172 [8] was “Dose-dependent effect”. The inhibition entry in data set [10] was “Active”. In addition, the inhibition result (with D54 cell line; in data set [13]; in data set [14]) was “inactive” throughout.

For the molecule `N#Cc1cccc(/C=C/C(=O)c2ccc(S(=O)(=O)NC3CC3)cc2)c1`, the IC50 in [1] is 1.05 µM; in the data set with U-87 MG [16], “Nd(Insoluble)”; in the data set on A 172 [17], “Nd(Insoluble)”; in data set [18], “Nd(Insoluble)”. In [15], the solubility entry is reported as “Insoluble”.
